ChEMBL document CHEMBL3120133, “Discovery of a potent boronic acid derived inhibitor of the HCV RNA-dependent RNA polymerase” (J Med Chem, 2014)
Activity calls are given as the source filed them. The calls are words filed in the database; no cut-off is given here.

Key:
[1] = Inhibition of C-terminal 6xHis-tagged Hepatitis C virus genotype 1b BK NS5B Cdelta21 RNA dependent RNA polymerase L47Q/F101Y/[…] mutant after 30 mins in presence of [alpha-33P]; design: species or system Hepatitis C virus (isolate BK)
Hepatitis C virus [2] = assay: Antiviral activity against wild type Hepatitis C virus genotype 1b harboring C316N mutant infected in human HuH7 cells assessed as inhibition of viral replication after 48 hrs by luciferase reporter gene assay; type: functional, organism-based, Hepacivirus hominis; settings: Huh-7, 48 h
Hepatitis C virus [3] = assay: Antiviral activity against wild type Hepatitis C virus genotype 1b infected in human HuH7 cells assessed as inhibition of viral replication after 48 hrs by luciferase reporter gene assay; type: functional, organism-based, Hepacivirus hominis; settings: Huh-7, 48 h
Summary of the method: (§1)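 Replicon-based readout (stable and transient replicon formats) in place of virus infection, with compound present for 2 days before EC50 determination.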

Hepatitis C virus [4] = assay: Antiviral activity against wild type Hepatitis C virus genotype 1a infected in human HuH7 cells assessed as inhibition of viral replication after 48 hrs by luciferase reporter gene assay; type: functional, organism-based, Hepacivirus hominis; settings: subtype 1a, Huh-7, 48 h; summary of the method: as §1
[5] = Stability of the compound; type: physicochemical
Huh-7 = assay: Cytotoxicity in human HuH7 cells assessed as cell viability after 72 hrs by CellTitre-glo luminescence assay; type: cell-based; settings: huh-7, 72 h
Hepatitis C virus [6] = assay: Antiviral activity against wild type Hepatitis C virus genotype 1b harboring C316Y mutant infected in human HuH7 cells assessed as inhibition of viral replication after 72 hrs by Bright-glo luciferase reporter gene assay; type: functional, organism-based, Hepacivirus hominis; settings: Huh-7, 72 h
Hepatitis C virus [7] = assay: Antiviral activity against wild type Hepatitis C virus genotype 1b harboring C316F mutant infected in human HuH7 cells assessed as inhibition of viral replication after 72 hrs by Bright-glo luciferase reporter gene assay; type: functional, organism-based, Hepacivirus hominis; settings: Huh-7, 72 h
Hepatitis C virus [8] = assay: Antiviral activity against wild type Hepatitis C virus genotype 1a harboring C316Y mutant infected in human HuH7 cells assessed as inhibition of viral replication after 48 hrs by luciferase reporter gene assay; type: functional, organism-based, Hepacivirus hominis; settings: subtype 1a, Huh-7, 48 h
Hepatitis C virus [9] = assay: Antiviral activity against wild type Hepatitis C virus genotype 1b harboring S365T mutant infected in human HuH7 cells assessed as inhibition of viral replication after 72 hrs by Bright-glo luciferase reporter gene assay; type: functional, organism-based, Hepacivirus hominis; settings: Huh-7, 72 h
[10] = system: RNA-directed RNA polymerase (Hepacivirus hominis), O39930 [C316N]; assay: Binding affinity to Hepatitis C virus genotype 1b NS5B Cdelta21 RNA dependent RNA polymerase 316N mutant assessed as dissociation half life at 0.6 uM by LC-MS/MS analysis; settings: Hepatitis C virus subtype 1b
Summary of the method: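 NS5B∆21 GT1b 316N (10 uM) saturated with 12uM inhibitor to pre-form the complex, then diluted 20-fold into 10 uM of the competing Palm II inhibitor to block rebinding. Bound compound was separated from free by rapid size-exclusion filtration over time, and both inhibitors were quantified by LC-MS. Off-rates were fitted to a single or two-phase exponential to give t1/2.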

[11] = molecular target: RNA-directed RNA polymerase (Hepacivirus hominis, UniProt O39930, C316N); assay: Inhibition of Hepatitis C virus genotype 1b NS5B Cdelta21 RNA dependent RNA polymerase 316N mutant using biotinylated polyC:oligoG/[alpha-P33]-GTP as template/substrate preincubated for 15 mins followed by template/substrate addition by scintillation proximity assay; design: species or system Hepatitis C virus subtype 1b
Summary of the method: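 Isolated NS5B at 30 nM was preincubated with inhibitor for 15 min before reaction start. The IC50 was determined from the polymerase assay.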

[12] = system: Hepatitis C virus (isolate BK); assay: Inhibition of C-terminal 6xHis-tagged Hepatitis C virus genotype 1b BK NS5B Cdelta21 RNA dependent RNA polymerase L47Q/F101Y/[…] mutant expressed in Escherichia coli BL21(DE3) using radiolabelled CTP/5'-A(8)CG-3' as substrate/template assessed as inhibition of pCpG dimer formation at 0.016 to 10 uM
[13] = Clearance in Sprague-Dawley rat at 1 mg/kg, iv and 5 mg/kg, po; type: ADME, organism-based; settings: in vivo

Chain of RNA-directed RNA polymerase (Hepacivirus hominis), O39930 [C316N] (O39930 entry or part of it C316N): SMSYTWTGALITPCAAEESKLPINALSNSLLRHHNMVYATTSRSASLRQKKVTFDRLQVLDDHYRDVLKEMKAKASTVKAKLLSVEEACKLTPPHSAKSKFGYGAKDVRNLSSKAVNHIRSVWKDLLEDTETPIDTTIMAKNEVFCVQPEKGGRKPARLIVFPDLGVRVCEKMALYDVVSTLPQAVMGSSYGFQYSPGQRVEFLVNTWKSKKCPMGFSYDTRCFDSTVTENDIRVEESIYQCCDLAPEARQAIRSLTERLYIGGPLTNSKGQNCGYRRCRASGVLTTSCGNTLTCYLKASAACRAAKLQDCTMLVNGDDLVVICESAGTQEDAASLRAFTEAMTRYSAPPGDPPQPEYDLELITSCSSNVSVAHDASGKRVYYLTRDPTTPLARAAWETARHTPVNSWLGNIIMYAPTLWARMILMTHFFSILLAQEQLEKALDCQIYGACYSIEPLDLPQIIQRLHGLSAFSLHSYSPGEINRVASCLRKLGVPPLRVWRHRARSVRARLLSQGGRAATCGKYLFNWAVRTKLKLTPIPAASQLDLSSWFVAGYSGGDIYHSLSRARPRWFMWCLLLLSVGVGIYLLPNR
Chain of RNA-directed RNA polymerase (O39930 entry or part of it C316N): as above

SMILES | IC50 [1] | EC50 (Hepatitis C virus [2]) | EC50 (Hepatitis C virus [3]) | EC50 (Hepatitis C virus [4]) | Stability [5] | Activity (Huh-7) | EC50 (Hepatitis C virus [6]) | EC50 (Hepatitis C virus [7]) | EC50 (Hepatitis C virus [8]) | EC50 (Hepatitis C virus [9]) | T1/2 [10] | IC50 [11] | inhibition [12] | clearance [13]
CNC(=O)c1c(-c2ccc(F)cc2)oc2cc(N(Cc3ccccc3)S(C)(=O)=O)c(C3CC3)cc12 | 50 nM | 440 nM | 18 nM | 58 nM | – | – | – | – | – | – | – | – | – | –
CNC(=O)c1c(-c2ccc(F)cc2)oc2cc(N(Cc3cccc(B(O)O)c3)S(C)(=O)=O)c(C3CC3)cc12 | 30 nM | 120 nM | 6.9 nM | 8.8 nM | – | – | – | – | – | – | – | – | – | –
CNC(=O)c1c(-c2ccc(F)cc2)oc2cc(N(CC3CCOB(O)C3)S(C)(=O)=O)c(C3CC3)cc12 (racemic) | 80 nM | 38 nM | 3.7 nM | 9.1 nM | Stable | Non-toxic | – | – | – | – | – | – | – | –
CNC(=O)c1c(-c2ccc(F)cc2)oc2cc(N(Cc3ccc(P(=O)(O)O)cc3)S(C)(=O)=O)c(C3CC3)cc12 | 20 nM | > 5000 nM | 760 nM | 2200 nM | – | – | – | – | – | – | – | – | – | –
CNC(=O)c1c(-c2ccc(F)cc2)oc2cc(N(CC3CCB(O)O3)S(C)(=O)=O)c(C3CC3)cc12 (racemic) | 100 nM | 52 nM | 6.5 nM | 8.8 nM | Stable | Non-toxic | – | – | – | – | – | – | – | –
CNC(=O)c1c(-c2ccc(F)cc2)oc2cc(N(Cc3ccc4c(c3)B(O)OC4)S(C)(=O)=O)c(C3CC3)cc12 | 32 nM | 64 nM | 4.9 nM | 7.4 nM | – | – | – | – | – | – | – | – | – | –
CNC(=O)c1c(-c2ccc(F)cc2)oc2cc(N(Cc3cc(F)c4c(c3)COB4O)S(C)(=O)=O)c(C3CC3)cc12 | 32 nM | 12 nM | 3.2 nM | 5.8 nM | – | – | 16 nM | 110 nM | 190 nM | 84 nM | – | – | – | –
CNC(=O)c1c(-c2ccc(F)cc2)oc2cc(N(CC3CCB(O)OC3)S(C)(=O)=O)c(C3CC3)cc12 (racemic) | 63 nM | 56 nM | 6.4 nM | 9.7 nM | Stable | Non-toxic | – | – | – | – | – | – | – | –
CNC(=O)c1c(-c2ccc(F)cc2)oc2cc(N(Cc3ccc(B(O)O)c(F)c3)S(C)(=O)=O)c(C3CC3)cc12 | 50 nM | 1.9 nM | 1.7 nM | 3 nM | – | – | 1.4 nM | 3.8 nM | 3.2 nM | 4.2 nM | 4.3 h | 130 nM | Active | –
CNC(=O)c1c(-c2ccc(F)cc2)oc2cc(N(CC3COB(O)C3)S(C)(=O)=O)c(C3CC3)cc12 (racemic) | 50 nM | 7.6 nM | 2.8 nM | 2.9 nM | Stable | Non-toxic | – | – | – | – | – | – | – | –
CNC(=O)c1c(-c2ccc(F)cc2)oc2cc(N(Cc3ccc(S(=O)(=O)O)cc3)S(C)(=O)=O)c(C3CC3)cc12 | 16 nM | > 5000 nM | 1800 nM | > 5000 nM | – | – | – | – | – | – | – | – | – | –
CNC(=O)c1c(-c2ccc(F)cc2)oc2cc(N(C[C@H]3COB(O)C3)S(C)(=O)=O)c(C3CC3)cc12 | 50 nM | 11 nM | 2.9 nM | 5.3 nM | Stable | Non-toxic | – | – | – | – | – | – | – | 32 mL/min/kg
CNC(=O)c1c(-c2ccc(F)cc2)oc2cc(N(CCC3OB(O)c4ccccc43)S(C)(=O)=O)c(C3CC3)cc12 (racemic) | 32 nM | 12 nM | 3.5 nM | 7.4 nM | – | – | – | – | 790 nM | – | – | – | – | –
CNC(=O)c1c(-c2ccc(F)cc2)oc2cc(N(CC3=CB(O)OC3)S(C)(=O)=O)c(C3CC3)cc12 | 50 nM | 13 nM | 1.9 nM | 9.6 nM | Stable | Non-toxic | – | – | – | – | – | – | – | –
CNC(=O)c1c(-c2ccc(F)cc2)oc2cc(N(Cc3ccc4c(c3)CCOB4O)S(C)(=O)=O)c(C3CC3)cc12 | 40 nM | 9 nM | 4.2 nM | 7 nM | – | – | – | – | 350 nM | – | – | – | – | –
CNC(=O)c1c(-c2ccc(F)cc2)oc2cc(N(Cc3ccc(B(O)O)c(OC)c3)S(C)(=O)=O)c(C3CC3)cc12 | 100 nM | 50 nM | 3.6 nM | 12 nM | – | – | – | – | – | – | – | – | – | –
CNC(=O)c1c(-c2ccc(F)cc2)oc2cc(N(Cc3cccc4c3COB4O)S(C)(=O)=O)c(C3CC3)cc12 | 32 nM | 110 nM | 4.9 nM | 17 nM | – | – | – | – | – | – | – | – | – | –
CNC(=O)c1c(-c2ccc(F)cc2)oc2cc(N(Cc3ccc4c(c3)COB4O)S(C)(=O)=O)c(C3CC3)cc12 | 40 nM | 16 nM | 2.7 nM | 9.5 nM | – | – | – | – | – | – | – | – | – | –
CNC(=O)c1c(-c2ccc(F)cc2)oc2cc(N(C[C@@H]3COB(O)C3)S(C)(=O)=O)c(C3CC3)cc12 | 63 nM | 13 nM | 4.6 nM | 7.6 nM | – | – | 11 nM | 37 nM | 830 nM | 6.5 nM | – | – | – | 6.6 mL/min/kg
CCOP(=O)(OCC)c1ccc(CN(c2cc3oc(-c4ccc(F)cc4)c(C(=O)NC)c3cc2C2CC2)S(C)(=O)=O)cc1 | 100 nM | 480 nM | 20 nM | 36 nM | – | – | – | – | – | – | – | – | – | –
CNC(=O)c1c(-c2ccc(F)cc2)oc2cc(N(CCOCB(O)O)S(C)(=O)=O)c(C3CC3)cc12 | 40 nM | 3.9 nM | 3.2 nM | 6.7 nM | – | – | – | – | – | – | – | – | – | 25 mL/min/kg
CNC(=O)c1c(-c2ccc(F)cc2)oc2cc(N(CCC3COB(O)C3)S(C)(=O)=O)c(C3CC3)cc12 (racemic) | 50 nM | 5.6 nM | 3.1 nM | 6.1 nM | Stable | Non-toxic | – | – | – | – | – | – | – | –
CNC(=O)c1c(-c2ccc(F)cc2)oc2cc(N(Cc3ccc(B(O)O)c(C)c3)S(C)(=O)=O)c(C3CC3)cc12 | 80 nM | 5.4 nM | 2.2 nM | 4.8 nM | – | – | – | – | – | – | – | – | – | –
CNC(=O)c1c(-c2ccc(F)cc2)oc2cc(N(Cc3ccc(C(=O)O)cc3)S(C)(=O)=O)c(C3CC3)cc12 | 25 nM | 3200 nM | 150 nM | 290 nM | – | – | – | – | – | – | – | – | – | –
